# Test system: Eikenella corrodens
# Experiment: Antibacterial activity against anaerobic Bacteroides corrodens 1874
# Format: functional
# Details: not given
# In short: (§1)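 MIC by agar dilution following the NCCLS M11-A2 (2nd ed.) procedure for antimicrobial testing of anaerobic bacteria.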
row,SMILES,MIC
1,CO[C@@]1(NC(=O)C2SC(=C(C(N)=O)C(=O)O)S2)C(=O)N2C(C(=O)O)=C(CSc3nnnn3C)CS[C@@H]21 (some centres not stated) [CEFOTETAN],8 µg/mL

# Test system: Phocaeicola vulgatus
# Experiment: Antibacterial activity against anaerobic Bacteroides vulgatus 1211
# Format: functional
# Details: not given
# In short: as §1
row,SMILES,MIC
1,CO[C@@]1(NC(=O)C2SC(=C(C(N)=O)C(=O)O)S2)C(=O)N2C(C(=O)O)=C(CSc3nnnn3C)CS[C@@H]21 (some centres not stated) [CEFOTETAN],4 µg/mL

# Test system: Bacteroides thetaiotaomicron
# Experiment: Antibacterial activity against anaerobic Bacteroides thetaiotaomicron 1438
# Format: functional
# Details: not given
# In short: as §1
row,SMILES,MIC
1,CO[C@@]1(NC(=O)C2SC(=C(C(N)=O)C(=O)O)S2)C(=O)N2C(C(=O)O)=C(CSc3nnnn3C)CS[C@@H]21 (some centres not stated) [CEFOTETAN],1 µg/mL

# Test system: Prevotella melaninogenica
# Experiment: Antibacterial activity against anaerobic Bacteroides melaninogenicus 1856/28
# Format: functional
# Details: not given
# In short: as §1
row,SMILES,MIC
1,CO[C@@]1(NC(=O)C2SC(=C(C(N)=O)C(=O)O)S2)C(=O)N2C(C(=O)O)=C(CSc3nnnn3C)CS[C@@H]21 (some centres not stated) [CEFOTETAN],128 µg/mL

# Test system: Prevotella melaninogenica
# Experiment: Antibacterial activity against anaerobic Bacteroides melaninogenicus 2736
# Format: functional
# Details: not given
# In short: as §1
row,SMILES,MIC
1,CO[C@@]1(NC(=O)C2SC(=C(C(N)=O)C(=O)O)S2)C(=O)N2C(C(=O)O)=C(CSc3nnnn3C)CS[C@@H]21 (some centres not stated) [CEFOTETAN],128 µg/mL

# Test system: Bacteroides fragilis
# Experiment: Antibacterial activity against anaerobic Bacteroides fragilis 111
# Format: functional
# Details: not given
# In short: as §1
row,SMILES,MIC
1,CO[C@@]1(NC(=O)C2SC(=C(C(N)=O)C(=O)O)S2)C(=O)N2C(C(=O)O)=C(CSc3nnnn3C)CS[C@@H]21 (some centres not stated) [CEFOTETAN],8 µg/mL

# Test system: Bacteroides fragilis
# Experiment: Antibacterial activity against anaerobic Bacteroides fragilis 1877
# Format: functional
# Details: not given
# In short: as §1
row,SMILES,MIC
1,CO[C@@]1(NC(=O)C2SC(=C(C(N)=O)C(=O)O)S2)C(=O)N2C(C(=O)O)=C(CSc3nnnn3C)CS[C@@H]21 (some centres not stated) [CEFOTETAN],8 µg/mL

# Test system: Bacteroides fragilis
# Experiment: Antibacterial activity against anaerobic Bacteroides fragilis 1936B
# Format: functional
# Details: not given
# In short: as §1
row,SMILES,MIC
1,CO[C@@]1(NC(=O)C2SC(=C(C(N)=O)C(=O)O)S2)C(=O)N2C(C(=O)O)=C(CSc3nnnn3C)CS[C@@H]21 (some centres not stated) [CEFOTETAN],8 µg/mL

# Test system: Clostridioides difficile
# Experiment: Antibacterial activity against anaerobic Clostridium difficile 2994 strain
# Format: functional
# Details: not given
# In short: as §1
row,SMILES,MIC
1,CO[C@@]1(NC(=O)C2SC(=C(C(N)=O)C(=O)O)S2)C(=O)N2C(C(=O)O)=C(CSc3nnnn3C)CS[C@@H]21 (some centres not stated) [CEFOTETAN],16 µg/mL

# Test system: Clostridium perfringens
# Experiment: Antibacterial activity against anaerobic Clostridium perfringens 81
# Format: functional
# Details: not given
# In short: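 Agar dilution MIC following NCCLS document M11-A2 (Vol. 10, no. 15), the method for antimicrobial testing of anaerobic bacteria; value reported as minimum inhibitory concentration.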
row,SMILES,MIC
1,CO[C@@]1(NC(=O)C2SC(=C(C(N)=O)C(=O)O)S2)C(=O)N2C(C(=O)O)=C(CSc3nnnn3C)CS[C@@H]21 (some centres not stated) [CEFOTETAN],1 µg/mL

# Test system: Clostridium septicum
# Experiment: Antibacterial activity against anaerobic Clostridium septicum 1128
# Format: functional
# Details: not given
# In short: as §1
row,SMILES,MIC
1,CO[C@@]1(NC(=O)C2SC(=C(C(N)=O)C(=O)O)S2)C(=O)N2C(C(=O)O)=C(CSc3nnnn3C)CS[C@@H]21 (some centres not stated) [CEFOTETAN],4 µg/mL

# Test system: Escherichia coli
# Experiment: Antibacterial activity against aerobic Escherichia coli EC14
# Format: functional
# Details: not given
# In short: (§2)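 MIC by agar dilution following the NCCLS M7-A2 (2nd ed.) procedure for bacteria that grow aerobically.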
row,SMILES,MIC
1,CO[C@@]1(NC(=O)C2SC(=C(C(N)=O)C(=O)O)S2)C(=O)N2C(C(=O)O)=C(CSc3nnnn3C)CS[C@@H]21 (some centres not stated) [CEFOTETAN],0.125 µg/mL

# Test system: not listed separately
# Experiment: Antibacterial activity against anaerobic Eubacterium aerofaciens 1235
# Format: functional
# Details: Collinsella aerofaciens
# In short: as §1
row,SMILES,MIC
1,CO[C@@]1(NC(=O)C2SC(=C(C(N)=O)C(=O)O)S2)C(=O)N2C(C(=O)O)=C(CSc3nnnn3C)CS[C@@H]21 (some centres not stated) [CEFOTETAN],4 µg/mL

# Test system: Klebsiella aerogenes
# Experiment: Antibacterial activity against aerobic Enterobacter aerogenes C32
# Format: functional
# Details: not given
# In short: as §2
row,SMILES,MIC
1,CO[C@@]1(NC(=O)C2SC(=C(C(N)=O)C(=O)O)S2)C(=O)N2C(C(=O)O)=C(CSc3nnnn3C)CS[C@@H]21 (some centres not stated) [CEFOTETAN],8 µg/mL

# Test system: not listed separately
# Experiment: Antibacterial activity against anaerobic Fusobacterium symbiosum 1470
# Format: functional, fusobacterium symbosium
# Details: not given
# In short: as §1
row,SMILES,MIC
1,CO[C@@]1(NC(=O)C2SC(=C(C(N)=O)C(=O)O)S2)C(=O)N2C(C(=O)O)=C(CSc3nnnn3C)CS[C@@H]21 (some centres not stated) [CEFOTETAN],128 µg/mL

# Test system: Fusobacterium necrophorum
# Experiment: Antibacterial activity against anaerobic Fusobacterium necrophorum 6054A
# Format: functional
# Details: not given
# In short: as §1
row,SMILES,MIC
1,CO[C@@]1(NC(=O)C2SC(=C(C(N)=O)C(=O)O)S2)C(=O)N2C(C(=O)O)=C(CSc3nnnn3C)CS[C@@H]21 (some centres not stated) [CEFOTETAN],> 128 µg/mL

# Test system: Haemophilus influenzae
# Experiment: Antibacterial activity against aerobic Haemophilus influenzae RES 76
# Format: functional
# Details: not given
# In short: as §2
row,SMILES,MIC
1,CO[C@@]1(NC(=O)C2SC(=C(C(N)=O)C(=O)O)S2)C(=O)N2C(C(=O)O)=C(CSc3nnnn3C)CS[C@@H]21 (some centres not stated) [CEFOTETAN],1 µg/mL

# Test system: Klebsiella pneumoniae
# Experiment: Antibacterial activity against aerobic Klebsiella pneumoniae X26
# Format: functional
# Details: not given
# In short: as §2
row,SMILES,MIC
1,CO[C@@]1(NC(=O)C2SC(=C(C(N)=O)C(=O)O)S2)C(=O)N2C(C(=O)O)=C(CSc3nnnn3C)CS[C@@H]21 (some centres not stated) [CEFOTETAN],0.125 µg/mL

# Test system: Peptostreptococcus anaerobius
# Experiment: Antibacterial activity against anaerobic Peptostreptococcus anaerobius 1451
# Format: functional
# Details: not given
# In short: as §1
row,SMILES,MIC
1,CO[C@@]1(NC(=O)C2SC(=C(C(N)=O)C(=O)O)S2)C(=O)N2C(C(=O)O)=C(CSc3nnnn3C)CS[C@@H]21 (some centres not stated) [CEFOTETAN],128 µg/mL

# Test system: not listed separately
# Experiment: Antibacterial activity against anaerobic Peptostreptococcus intermedius 1264
# Format: functional
# Details: not given
# In short: as §1
row,SMILES,MIC
1,CO[C@@]1(NC(=O)C2SC(=C(C(N)=O)C(=O)O)S2)C(=O)N2C(C(=O)O)=C(CSc3nnnn3C)CS[C@@H]21 (some centres not stated) [CEFOTETAN],8 µg/mL

# Test system: Pseudomonas aeruginosa
# Experiment: Antibacterial activity against aerobic Pseudomonas aeruginosa X239 strain
# Format: functional
# Details: not given
# In short: as §2
row,SMILES,MIC
1,CO[C@@]1(NC(=O)C2SC(=C(C(N)=O)C(=O)O)S2)C(=O)N2C(C(=O)O)=C(CSc3nnnn3C)CS[C@@H]21 (some centres not stated) [CEFOTETAN],> 128 µg/mL

# Test system: not listed separately
# Experiment: Antibacterial activity against anaerobic Peptococcus asaccharolyticus 1302
# Format: functional
# Details: Peptoniphilus asaccharolyticus
# In short: as §1
row,SMILES,MIC
1,CO[C@@]1(NC(=O)C2SC(=C(C(N)=O)C(=O)O)S2)C(=O)N2C(C(=O)O)=C(CSc3nnnn3C)CS[C@@H]21 (some centres not stated) [CEFOTETAN],1 µg/mL

# Test system: Anaerococcus prevotii
# Experiment: Antibacterial activity against anaerobic Peptococcus prevoti 1281
# Format: functional
# Details: not given
# In short: as §1
row,SMILES,MIC
1,CO[C@@]1(NC(=O)C2SC(=C(C(N)=O)C(=O)O)S2)C(=O)N2C(C(=O)O)=C(CSc3nnnn3C)CS[C@@H]21 (some centres not stated) [CEFOTETAN],8 µg/mL

# Test system: Cutibacterium acnes
# Experiment: Antibacterial activity against anaerobic Propionibacterium acnes 79
# Format: functional
# Details: not given
# In short: as §1
row,SMILES,MIC
1,CO[C@@]1(NC(=O)C2SC(=C(C(N)=O)C(=O)O)S2)C(=O)N2C(C(=O)O)=C(CSc3nnnn3C)CS[C@@H]21 (some centres not stated) [CEFOTETAN],1 µg/mL

# Test system: Staphylococcus epidermidis
# Experiment: Antibacterial activity against aerobic Staphylococcus epidermidis 222
# Format: functional
# Details: not given
# In short: as §2
row,SMILES,MIC
1,CO[C@@]1(NC(=O)C2SC(=C(C(N)=O)C(=O)O)S2)C(=O)N2C(C(=O)O)=C(CSc3nnnn3C)CS[C@@H]21 (some centres not stated) [CEFOTETAN],16 µg/mL

# Test system: Streptococcus pneumoniae
# Experiment: Antibacterial activity against aerobic Streptococcus pneumoniae PARK
# Format: functional
# Details: not given
# In short: as §2
row,SMILES,MIC
1,CO[C@@]1(NC(=O)C2SC(=C(C(N)=O)C(=O)O)S2)C(=O)N2C(C(=O)O)=C(CSc3nnnn3C)CS[C@@H]21 (some centres not stated) [CEFOTETAN],4 µg/mL

# Test system: Staphylococcus aureus
# Experiment: Antibacterial activity against aerobic Staphylococcus aureus X1.1 strain
# Format: functional
# Details: not given
# In short: as §2
row,SMILES,MIC
1,CO[C@@]1(NC(=O)C2SC(=C(C(N)=O)C(=O)O)S2)C(=O)N2C(C(=O)O)=C(CSc3nnnn3C)CS[C@@H]21 (some centres not stated) [CEFOTETAN],8 µg/mL

# Reference: ChEMBL document CHEMBL1126762, “Synthesis and anaerobic activity of novel 1-carba-1-dethiacephalosporins” (J Med Chem, 1993)
